Xi reactivation – reactivates the inactive X chromosome in mouse fibroblasts; activation, % at 7.58 µM; 360,000 tested, 0.055% active; AID 743238; XiGFP mouse fibroblasts, % GFP-positive cells imaging, 3 d; cells co-treated with 5-aza-dC sensitizer; scaled so ellipticine positive control = 100%;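 active = mean normalized replicate activation at least 10% and every replicate at or above 10%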;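 also: 0% = median of on-plate neutral control wells and 100% = ellipticine 6 µM median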
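System: 68-5-11 XiGFP fibroblast line; Timing: 3 days compound exposure; Compound dosing: one concentration, pinned; Benchmarks: positive control ellipticine, 6 µM final; Buffer or medium: DMEM containing 5-aza-dC.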
E-sel inducer – induces E-selectin expression in human endothelial cells; P16581; HUVEC E-selectin immunofluorescence imaging; normalized: neutral wells 0, TNF-alpha wells 100; 260,000 tested, 0.37% active; activation, % at 7.58 µM; AID 686992;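 active = mean E-selectin-positive cell signal at least 10% of the positive control, reached in at least 60% of replicates, without over 20% cell loss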
Target sequence (P16581 whole entry, looked up): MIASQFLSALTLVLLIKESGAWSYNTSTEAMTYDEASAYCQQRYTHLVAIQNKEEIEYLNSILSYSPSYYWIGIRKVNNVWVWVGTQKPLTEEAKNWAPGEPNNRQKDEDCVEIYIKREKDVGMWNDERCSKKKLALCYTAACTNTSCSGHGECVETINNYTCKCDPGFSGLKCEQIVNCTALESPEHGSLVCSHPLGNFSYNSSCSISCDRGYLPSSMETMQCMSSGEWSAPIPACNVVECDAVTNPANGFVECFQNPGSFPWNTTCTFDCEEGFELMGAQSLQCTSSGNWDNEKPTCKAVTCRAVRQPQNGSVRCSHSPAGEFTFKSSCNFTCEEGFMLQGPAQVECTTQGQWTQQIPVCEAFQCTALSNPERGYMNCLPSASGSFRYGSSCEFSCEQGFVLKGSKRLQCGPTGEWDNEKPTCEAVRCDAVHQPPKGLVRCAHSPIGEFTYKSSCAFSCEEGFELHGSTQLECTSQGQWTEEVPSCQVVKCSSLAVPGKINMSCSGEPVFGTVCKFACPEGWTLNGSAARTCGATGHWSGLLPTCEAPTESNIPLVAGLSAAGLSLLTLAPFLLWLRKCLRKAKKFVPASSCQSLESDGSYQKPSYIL
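System: HUVEC / Compound: single concentration / Signal: immunofluorescence imaging / Read-out: percent E-selectin-positive cells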
C2C12 statin – protects C2C12 myotubes from simvastatin toxicity | 330,000 tested, 0.78% active | rescue of ATP level, % at 7.49 µM | AID 602340 | ATP luminescence, 48 h; scaled: DMSO 0, geranylgeraniol control 100;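 active = mean ATP rescue above about 67%, or every replicate alone reaching that limit, limit read from the data, passing the limit was not always enough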;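 also: myotubes were challenged with 10 µM simvastatin during compound exposure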
FGF22 binding – FGF22 (human) thermal shift binding; Q9HCT0; recombinant FGF22 thermal shift, SYPRO orange fluorescence; percent of sucrose octasulfate shift, DMSO zero; activity (Tm shift, normalised), % at 9.99 µM; 340,000 tested, 1.5% active;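 active = mean Tm shift, scaled 0 neutral to 100 positive control, at about 1.3% or above, every replicate too, limit read from the data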
PglD DTNB – PglD (C. jejuni) enzyme inhibition | purified PglD enzyme, DTNB colorimetric CoA detection | inhibition, % at 12.5 µM | 360,000 tested, 0.098% active | AID 602405; in the data active = inhibition above about 16%, passing the limit was not always enough
DENV2 CPE – inhibitors of DENV2 cytopathic effect; DENV2-infected cells, cytopathic effect rescue, plate reader; CPE inhibition, % at 9.99 µM; 350,000 tested, 1.7% active; AID 651640; in the data active = CPE inhibition above about 20%, passing the limit was not always enough; tested in BHK-21 cells;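 also: 0% = median of neutral control wells and 100% = median of positive control wells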
* marks the source's active call; other numbers are inactive results; x = no result given; ! = a repeat was not active. Rows were chosen to be rich in hits. Some 3.3% of all compounds tested hit in one or more screens of this group.

SMILES | Xi reactivation | E-sel inducer | C2C12 statin | FGF22 binding | PglD DTNB | DENV2 CPE
Cc1noc(C)c1S(=O)(=O)Nc1ccc2c(c1)C(=O)N([C@H](C)CO)C[C@@H](C)[C@H](CN(C)C(=O)Nc1ccccc1)OCCCC[C@@H](C)O2 | 0 | 0 | x | 0 | 6 | 2
CC1(C)CC(=O)C=C(c2ccc(COC(=O)C(c3ccccc3)c3ccccc3)cc2)C1=O | 1 | 0 | 6 | 0 | -9 | 54*
CO[C@@H]1CN(C)C(=O)c2ccc(NC(=O)c3cnccn3)cc2OC[C@H](C)N(C)C[C@@H]1C | 0 | 0 | 4 | x | 1 | x
C[C@H](CO)N1C[C@H](C)[C@H](CN(C)C)Oc2c(NC(=O)c3ccncc3)cccc2C1=O | 0 | x | -5 | 0 | -1 | -1
O=C(NCC[C@H]1CC[C@H](NC(=O)c2cnccn2)[C@@H](CO)O1)Nc1ccc(Cl)cc1 | 0 | -1 | -1 | 0 | 0 | -12
Cc1noc(C)c1NC(=O)N[C@H]1CC[C@@H](CC(=O)NCCCN(C)C)O[C@@H]1CO | 0 | 0 | 5 | 0 | -3 | 2
C[C@H](CO)N1C[C@H](C)[C@H](CN(C)C(=O)C2CCCCC2)OCCCC[C@H](C)Oc2ccc(NC(=O)C3CCCCC3)cc2C1=O | 1 | 0 | x | 0 | 0 | 20
COc1ccc(S(=O)(=O)N2CCN(C(=S)NC3CCCCC3)CC2)cc1 | 0 | 0 | x | 43* | x | 1
O=C(C[C@H]1C=C[C@@H](NC(=O)CC2CC2)[C@@H](CO)O1)NCc1ccccc1 | 0 | 0 | x | x | x | 8
CO[C@H]1CN(C)C(=O)c2ccc(NS(=O)(=O)c3ccccc3)cc2OC[C@H](C)N(C(=O)NC(C)C)C[C@H]1C | 0 | 2 | -2 | 0 | 2 | 5
Cc1cccc(C)c1NC(=O)C(C)n1c(-c2ccc(=O)[nH]c2)nc2ccccc21 (configuration not stated) | 0 | 0 | x | 0 | x | 21*
CC(=O)NCC(=O)NC1CCCc2c1cnn2-c1ccc(C(C)(C)C)cc1 (configuration not stated) | 0 | 0 | -4 | 0 | 7 | 31*
CCN1C(=O)[C@H]2[C@@H](c3ccc(-c4ccc(OC)cc4)c(OC)c3)N[C@@](Cc3ccccc3)(C(=O)OC)[C@H]2C1=O | 0 | 0 | 3 | 0 | 2 | 0
Nc1nc(SCc2ccccc2)c2ncn(C3OC(CO)C(O)C3O)c2n1 (configuration not stated) | 0 | 0 | 2 | 0 | 3 | -3
C[C@H](CO)N1C[C@H](C)[C@H](CN(C)C(=O)Nc2cccc(F)c2)Oc2ncc(C3=CCCC3)cc2C1=O | 1 | 0 | -8 | 0 | -5 | -6
O=C(CSc1nccc(=O)[nH]1)N1CCOCC1 | 0 | 1 | -15 | 0 | -1 | 115*
CO[C@H]1CN(C)C(=O)c2cc(NC(C)=O)ccc2OC[C@H](C)N(C(=O)CN(C)C)C[C@H]1C | 0 | 0 | x | x | x | 44*
CCCC(=O)N(Cc1cc(=O)[nH]c2ccccc12)c1cccc(C)c1 | 0 | 0 | -4 | 0 | 3 | 29*
Cc1ccc(NC(=O)CN2C(=O)N/C(=C\c3cccn3-c3cccc(C(=O)O)c3)C2=O)cc1 | x | x | -2 | x | -2 | x
COc1cc(OC)cc(C(=O)N2CCN(Cc3ccccc3Br)CC2)c1 | 0 | x | x | 43* | x | -3
C[C@H]1CN([C@@H](C)CO)C(=O)Cc2cc(NC(=O)Nc3ccc4c(c3)OCO4)ccc2O[C@H]1CN(C)Cc1ccc(C(=O)O)cc1 | -1 | x | -7 | 0 | 2 | 78*
O=C(Nc1ccc(F)cc1)C1CC(=O)N(Cc2ccco2)C1 (configuration not stated) | 0 | x | x | 0 | -8 | 4
COc1ccc(NC(=O)N2CC(=O)N3[C@H](CO)[C@H](c4ccc(-c5ccc(C)cc5)cc4)[C@@H]3C2)cc1 | 0 | 0 | x | x | x | 6
O=S(=O)(c1ccc(F)cc1)N1CC[C@@H]2[C@@H](CO)Nc3ccc(C#Cc4cccc(F)c4)cc3[C@@H]21 | 0 | 0 | x | 0 | x | 24*
CC(C)Oc1ccc(C2C(C#N)=C(N)Oc3c2oc(CO)cc3=O)cc1 (configuration not stated) | 0 | x | x | 44* | x | 4
SMILES | Xi reactivation | E-sel inducer | C2C12 statin | FGF22 binding | PglD DTNB | DENV2 CPE
O=C(NCC[C@@H]1CC[C@H](NC(=O)c2ccc3c(c2)OCO3)[C@@H](CO)O1)Nc1cc(F)ccc1F | 1 | 0 | 0 | 0 | 1 | 5
CCCC#Cc1ccc2c(c1)O[C@H](CN(C)CC1CC1)[C@H](C)CN([C@@H](C)CO)S2(=O)=O | 0 | 0 | -34 | 0 | 1 | 1
CC/C(O)=C(\C#N)c1nnc2n1CCCCC2 | x | x | 87* | x | 0 | x
CCOC(=O)[C@H]1[C@H]2COc3ccc(Cl)cc3[C@@H]2N2C(=O)c3ccccc3NC(=O)[C@@]12C | 0 | 0 | 135* | 0 | 1 | -5
COc1ccc(N(CC(=O)Nc2cccnc2)S(C)(=O)=O)cc1 | 0 | x | x | 43* | x | 3
CNC(=O)C[C@@H]1CC[C@H]2[C@H](COc3ccc(NC(=O)C4CCCCC4)cc3C(=O)N2C)O1 | 0 | 0 | 15 | 0 | 5 | 10
Cc1cc(N2CCC(C(=O)NC3CC3)CC2)nc(-c2ccccc2)n1 | x | x | x | x | 0 | x
O=C(C(=O)N1CCOCC1)c1c[nH]c2ccccc12 | 0 | x | 0 | 43* | x | -1
COc1ccc(CN(C)C[C@@H]2OCCCC[C@H](C)Oc3ccc(NS(=O)(=O)c4ccccc4)cc3C(=O)N([C@H](C)CO)C[C@H]2C)cc1 | 0 | 2 | x | 0 | 6 | 32*
O=C(C[C@@H]1CC[C@@H]2[C@H](COC[C@H](O)CN2C(=O)Nc2ccc(C(F)(F)F)cc2)O1)NCCc1ccncc1 | 0 | 0 | -19 | 0 | 14 | 1
COc1cccc(CN(C)C[C@@H]2OCc3ccccc3-c3c(n(C)c4ccccc34)C(=O)N([C@@H](C)CO)C[C@H]2C)c1 | 0 | 0 | -6 | 0 | -3 | 49*!
Cc1cc(C)cc(C(=O)Oc2coc(CSc3nnc(NC(=O)C4CC4)s3)cc2=O)c1 | 0 | 1 | x | x | x | x
C[C@@H]1CN([C@H](C)CO)C(=O)Cc2cc(NC(=O)Cn3cnnn3)ccc2O[C@@H]1CN(C)CC1CC1 | 0 | 0 | -15 | 0 | -9 | 2
C[C@H]1CN([C@@H](C)CO)C(=O)c2ccccc2-c2ccccc2CO[C@H]1CN(C)Cc1ccc(C(=O)O)cc1 | -1 | 0 | x | 0 | -5 | 0
CO[C@@H]1CN(C)C(=O)c2cc(NC(=O)c3ccc(Oc4ccccc4)cc3)ccc2OC[C@@H](C)N(C(C)=O)C[C@H]1C | 1 | 0 | 9 | 0 | -1 | -2
CO[C@@H]1CN(C)C(=O)c2cc(NC(=O)C3CCC3)ccc2OC[C@@H](C)N(C(=O)NC(C)C)C[C@@H]1C | -1 | 0 | -4 | 0 | 2 | 0
COc1ccc(NC(=O)Nc2ccc3c(c2)C(=O)N([C@H](C)CO)C[C@@H](C)[C@@H](CN(C)Cc2ccc4c(c2)OCO4)OCCCC[C@@H](C)O3)cc1 | -1 | 0 | x | -1 | 0 | 6
